For orientation: IC50 means the midpoint of a concentration-inhibition curve. Lower therefore signals higher potency. The term Ki denotes the dissociation constant of the complex between target and ligand, obtained from inhibition or displacement.

Calls of active or inactive are those of the source. No cut-off for these calls is given here.

For assay [1], the target named is T1, 14 kDa phosphohistidine phosphatase (Homo sapiens) (UniProt Q9NRX4).
T1 sequence (whole entry): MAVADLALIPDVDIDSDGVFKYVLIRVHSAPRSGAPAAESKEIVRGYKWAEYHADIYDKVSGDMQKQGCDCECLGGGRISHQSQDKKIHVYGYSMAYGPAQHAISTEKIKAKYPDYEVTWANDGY
Nature of the assay: Mixed inhibition of PHPT1 (unknown origin) assessed as change in Km and Vmax at above 150 uM using DifMUP as substrate by Michaelis-Menten based analysis.

Assay [2] deals with T2, 14 kDa phosphohistidine phosphatase (Homo sapiens, UniProt Q9NRX4).
T2 sequence (Q9NRX4 whole entry): T1 sequence (whole entry)
Kind of assay: Inhibition of PHPT1 (unknown origin) using DiFMUP as fluorogenic substrate incubated for 30 mins followed by substrate addition and measured every 60 seconds for 30 mins by fluorogenic assay.

The target in assay [3] is T1, 14 kDa phosphohistidine phosphatase (Homo sapiens). Nature of the assay: Reversible inhibition of PHPT1 (unknown origin) at 1 mM using DiFMUP as fluorogenic substrate preincubated for 30 mins followed by substrate addition by dialysis method. The gist of the method: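 Reversibility was tested by measuring PHPT1 inhibition in the fluorogenic activity assay before and after dialysis.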

Assay [4] shares this target. Kind of assay: Competitive inhibition of PHPT1 (unknown origin) assessed as change in Km and Vmax at below 150 uM using DifMUP as substrate by Michaelis-Menten based analysis.
For assay [5] the target is unchanged. Kind of assay: Inhibition of PHPT1 (unknown origin) assessed as inactivation constant measured up to 100 uM incubated up to 30 mins using DiFMUP as fluorogenic substrate by fluorogenic assay. The procedure, abridged:
(§1)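 Kinetics of time-dependent PHPT1 inactivation in the fluorogenic activity assay. Observed inactivation rate constants (kobs) were plotted against inhibitor concentration to obtain kinact and KI.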

Assay [6] has as its target T2, 14 kDa phosphohistidine phosphatase. Nature of the assay: Inhibition of PHPT1 (unknown origin) assessed as inhibition constant measured up to 100 uM incubated up to 30 mins using DiFMUP as fluorogenic substrate by fluorogenic assay. The gist of the method: as §1
Assay [7] addresses T1, 14 kDa phosphohistidine phosphatase (Homo sapiens). Kind of assay: Time dependent inhibition of PHPT1 (unknown origin) at 10 uM using DiFMUP as fluorogenic substrate preincubated for 15 to 120 mins followed by substrate addition and measured for 30 mins by fluorogenic assay. Particulars: time 45-150 min, TDE = time-dependent effect.
Assay [8] has as its target T3, Mediator of RNA polymerase II transcription subunit 25 (Homo sapiens, UniProt Q71SY5).
T3 sequence (Q71SY5 whole entry): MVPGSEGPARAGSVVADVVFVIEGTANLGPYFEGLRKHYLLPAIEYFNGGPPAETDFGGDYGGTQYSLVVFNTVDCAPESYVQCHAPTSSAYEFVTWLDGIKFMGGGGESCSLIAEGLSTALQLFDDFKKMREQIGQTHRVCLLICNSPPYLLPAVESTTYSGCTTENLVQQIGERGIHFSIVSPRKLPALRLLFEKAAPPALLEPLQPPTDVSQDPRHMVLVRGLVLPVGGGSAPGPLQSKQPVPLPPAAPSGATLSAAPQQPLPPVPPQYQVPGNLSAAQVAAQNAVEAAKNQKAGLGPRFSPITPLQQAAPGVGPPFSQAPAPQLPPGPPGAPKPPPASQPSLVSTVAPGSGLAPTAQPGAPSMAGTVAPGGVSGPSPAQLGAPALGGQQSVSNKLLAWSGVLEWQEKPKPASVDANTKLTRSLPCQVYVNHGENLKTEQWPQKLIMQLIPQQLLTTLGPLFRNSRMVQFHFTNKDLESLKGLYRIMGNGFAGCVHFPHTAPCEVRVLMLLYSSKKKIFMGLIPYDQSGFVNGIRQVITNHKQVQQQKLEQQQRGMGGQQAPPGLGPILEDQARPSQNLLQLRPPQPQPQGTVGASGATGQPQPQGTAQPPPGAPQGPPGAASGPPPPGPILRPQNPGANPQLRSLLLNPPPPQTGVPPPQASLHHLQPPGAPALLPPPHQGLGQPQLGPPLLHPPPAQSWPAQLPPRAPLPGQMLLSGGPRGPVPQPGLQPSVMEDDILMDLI
Nature of the assay: Inhibition of Med25 transcriptional activation in human MCF-7 cells by fluorescence polarization assay. In kind it is cell-based. Particulars: mcf7. Background: Fluorescence polarisation rises when a labelled molecule tumbles more slowly, as on binding a larger partner.

Assay [9] addresses T1, 14 kDa phosphohistidine phosphatase (Homo sapiens). Nature of the assay: Time dependent inhibition of PHPT1 (unknown origin) at 20 uM using DiFMUP as fluorogenic substrate preincubated for 15 to 120 mins followed by substrate addition and measured for 30 mins by fluorogenic assay. Particulars: time 45-150 min, TDE = time-dependent effect.

Regarding `CC(=O)Nc1cc([As](=O)(O)O)ccc1O` [ACETARSONE], the inhibition entry in [1], in [3] and in assay [4] was “Active” each time. The same molecule registered a half-inhibitory concentration (IC50) in assay [2] of 100 µM.
`Cc1cc(O)c(C=O)c2c1C(=O)Oc1c(C)c(O)c3c(c1O2)C(O)OC3=O` (centres undefined) [NORSTICTIC ACID]: the Kinact in assay [5] came out at 1.7 min⁻¹. In addition, in assay [6], the Ki was found to be 90 µM. In addition, the IC50 in assay [2] turned out to be 7.9 µM; in assay [8], 2300 nM. For the same molecule, the inhibition entry in assay [7] was “Tde”.
Regarding `O=[N+]([O-])c1cc([As](=O)(O)O)ccc1O` [ROXARSONE], the inhibition result in [1] and in [4] was “Active” each time. Half-maximal inhibition in assay [2] (IC50) was put at 80 µM.
Molecule `COc1cc(C)c2c(c1C=O)Oc1c(c(C)c(O)c3c1C(O)OC3=O)OC2=O` (centres undefined) [STICTIC ACID] gave an IC50 in assay [2] of 22 µM. The inhibition entry in [9] is “Tde”.

(Values after ChEMBL document CHEMBL5120929, “Inhibitor Screen Identifies Covalent Inhibitors of the Protein Histidine Phosphatase PHPT1” (ACS Med Chem Lett, 2022).)
